Reference: ChEMBL document CHEMBL5046239, “Development of novel phenoxyalkylpiperidines as high-affinity Sigma-1 (σ1) receptor ligands with potent anti-amnesic effect” (Eur J Med Chem, 2022)
Calls of active or inactive are those of the source. The rule behind the calls is not given here.

Key:
Mus musculus [1] = assay: Cognitive enhancing effect in dizocilpine induced amnesia Swiss mouse model assessed as reduction in memory impairment at 0.03 to 0.3 mg/kg, ip pretreated for 10 mins followed by dizocilpine addition measured after 20 mins by Y-maze test; type: functional, organism-based; settings: dose 0.03-0.3 mg/kg, time 30.0 min
Procedure, shortened: (§1)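 Male Swiss OF-1 mice, 7–9 weeks old, n = 12–16 per group. Test drug given ip in saline 10 min before dizocilpine (0.15 mg/kg ip), which was given 20 min before the Y-maze session or passive avoidance training. NE-100 (1 mg/kg ip) was given at the same time as the test drug where used. Read-outs were Y-maze alternation and step-through latency at 24 h retention. Statistics were ANOVA with Dunnett's test, or Dunn's test for latency.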

C6 = assay: Cytotoxicity against rat C6 cells assessed as cell viability measured after 48 hrs by MTT assay; type: functional, cell-based; settings: C6, 48 h
Mus musculus [2] = assay: Cognitive enhancing effect in dizocilpine induced amnesia Swiss mouse model assessed as increase in latency time at 0.03 to 0.3 mg/kg, ip pretreated for 10 mins followed by dizocilpine addition in presence of NE-100 measured after 20 mins by step-through passive avoidance test; type: functional, organism-based; settings: dose 0.03-0.3 mg/kg, time 30.0 min; procedure, shortened: as §1
Mus musculus [3] = assay: Cognitive enhancing effect in dizocilpine induced amnesia Swiss mouse model assessed as increase in latency time at 0.03 to 0.3 mg/kg, ip pretreated for 10 mins followed by dizocilpine addition measured after 20 mins by step-through passive avoidance test; type: functional, organism-based; settings: dose 0.03-0.3 mg/kg, time 30.0 min; procedure, shortened: as §1
MCF7 = assay: Cytotoxicity against human MCF7 cells assessed as cell viability measured after 48 hrs by MTT assay; type: functional, cell-based; settings: MCF7, 48 h
Procedure, shortened: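 MCF7 cells grown in DMEM with 10% FBS, glutamine and pen-strep at 37 °C, 5% CO2. Seeded at 25,000 cells/well and dosed the next day at 1–100 μM for 48 h. Solvent controls included. MTT 0.5 mg/mL for 3–4 h, formazan dissolved in DMSO/EtOH, absorbance read at 570/630 nm.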

HepG2 = assay: Cytotoxicity against human HepG2 cells assessed as cell viability measured after 48 hrs by MTT assay; type: functional, cell-based; settings: HepG2, 48 h
Procedure, shortened: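 HepG2 cells grown in MEM with 10% FBS, glutamine, pen-strep and NEAA at 37 °C, 5% CO2. Seeded at 25,000 cells/well and dosed the next day at 1–100 μM for 48 h. Solvent controls (EtOH, DMSO) included. MTT 0.5 mg/mL for 3–4 h, formazan dissolved in DMSO/EtOH, absorbance read at 570/630 nm.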

SH-SY5Y = assay: Cytotoxicity against human SH-SY5Y cells assessed as cell viability measured after 48 hrs by MTT assay; type: functional, cell-based
Procedure, shortened: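 SH-SY5Y cells grown in MEM/Ham's F12 (1:1) with 10% FBS, glutamine and pen-strep at 37 °C, 5% CO2. Seeded at 25,000 cells/well and dosed the next day at 1–100 μM for 48 h. Solvent controls included. MTT 0.5 mg/mL for 3–4 h, formazan dissolved in DMSO/EtOH, absorbance read at 570/630 nm.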

Mus musculus [4] = assay: Cognitive enhancing effect in dizocilpine induced amnesia Swiss mouse model assessed as reduction in memory impairment at 0.03 to 0.3 mg/kg, ip pretreated for 10 mins followed by dizocilpine addition in presence of NE-100 measured after 20 mins by Y-maze test; type: functional, organism-based; settings: dose 0.03-0.3 mg/kg, time 30.0 min; procedure, shortened: as §1
[5] = target: T1, Sigma intracellular receptor 2 (Rattus norvegicus, UniProt Q5U3Y7); assay: Displacement of [3H]DTG from sigma 2 receptor in Wistar Han rat liver membranes measured after 120 mins by scintillation counting method; type: cell membranes, Membrane
T1 sequence (Q5U3Y7 whole entry): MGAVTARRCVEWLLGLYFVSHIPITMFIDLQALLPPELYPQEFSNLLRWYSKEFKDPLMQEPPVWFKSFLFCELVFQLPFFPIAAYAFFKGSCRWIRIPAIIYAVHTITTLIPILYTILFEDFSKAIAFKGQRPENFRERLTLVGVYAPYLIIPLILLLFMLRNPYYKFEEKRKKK

[6] = target: Sigma non-opioid intracellular receptor 1 (Cavia porcellus, UniProt Q60492); assay: Displacement of [3H](+)-pentazocine from sigma 1 receptor in guinea pig brain membranes measured after 120 mins by scintillation counting method; type: cell membranes, Membrane
Mus musculus [7] = assay: Cognitive enhancing effect in dizocilpine induced amnesia Swiss mouse model assessed as reduction in memory impairment at 1 to 10 mg/kg, ip pretreated for 10 mins followed by dizocilpine addition in presence of NE-100 measured after 20 mins by Y-maze test; type: functional, organism-based; settings: dose 1-10 mg/kg, time 30.0 min; procedure, shortened: as §1
Mus musculus [8] = assay: Cognitive enhancing effect in dizocilpine induced amnesia Swiss mouse model assessed as reduction in memory impairment at 1 to 10 mg/kg, ip pretreated for 10 mins followed by dizocilpine addition measured after 20 mins by Y-maze test; type: functional, organism-based; settings: dose 1-10 mg/kg, time 30.0 min; procedure, shortened: as §1
Mus musculus [9] = assay: Cognitive enhancing effect in dizocilpine induced amnesia Swiss mouse model assessed as increase in latency time at 1 to 10 mg/kg, ip pretreated for 10 mins followed by dizocilpine addition in presence of NE-100 measured after 20 mins by step-through passive avoidance test; type: functional, organism-based; settings: dose 1-10 mg/kg, time 30.0 min; procedure, shortened: as §1
Mus musculus [10] = assay: Cognitive enhancing effect in dizocilpine induced amnesia Swiss mouse model assessed as increase in latency time at 1 to 10 mg/kg, ip pretreated for 10 mins followed by dizocilpine addition measured after 20 mins by step-through passive avoidance test; type: functional, organism-based; settings: dose 1-10 mg/kg, time 30.0 min; procedure, shortened: as §1

Sequence of Sigma non-opioid intracellular receptor 1 (Q60492 whole entry): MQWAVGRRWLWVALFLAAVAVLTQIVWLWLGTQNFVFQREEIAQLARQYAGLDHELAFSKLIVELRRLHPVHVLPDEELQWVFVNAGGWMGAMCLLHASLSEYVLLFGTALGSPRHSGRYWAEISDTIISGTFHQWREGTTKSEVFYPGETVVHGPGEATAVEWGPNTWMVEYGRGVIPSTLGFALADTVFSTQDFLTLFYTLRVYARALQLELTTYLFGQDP

Row | SMILES | Ki [5] | Ki [6] | EC50 (C6) | other results
1 | CC1CCN(CCOc2ccc(Cl)cc2)CC1 | 239 nM | – | > 100000 nM | Activity (Mus musculus [1]): Active; Activity (Mus musculus [2]): inactive; Activity (Mus musculus [3]): Active; EC50 (MCF7): > 100000 nM; EC50 (HepG2): > 100000 nM; EC50 (SH-SY5Y): > 100000 nM; Activity (Mus musculus [4]): inactive
2 | COc1ccc(OCCN2[C@H](C)CCC[C@@H]2C)cc1 | 636 nM | 379 nM | – | –
3 | C[C@@H]1CCC[C@H](C)N1CCCOc1ccc(Cl)cc1 | 17.2 nM | 4.43 nM | – | –
4 | C[C@@H]1CCCCN1CCOc1ccc(Cl)cc1 | 77.8 nM | 20.6 nM | – | –
5 | CC1(C)CCCC(C)(C)N1CCOc1ccc(Cl)cc1 | 411 nM | > 5000 nM | > 100000 nM | –
6 | CC1CCN([C@H](C)COc2ccc(Cl)cc2)CC1 | 52.3 nM | 1.18 nM | > 100000 nM | –
7 | COc1ccc(OCCN2CCCC[C@H]2C)cc1 | 300 nM | 35.9 nM | – | –
8 | COc1ccc(OCCCN2[C@H](C)CCC[C@@H]2C)cc1 | 52.5 nM | 23.5 nM | – | –
9 | COc1ccc(OCCN2CCCC[C@@H]2C)cc1 | 175 nM | 43.4 nM | – | –
10 | C[C@@H]1CCC[C@H](C)N1CCOc1ccc(Cl)cc1 | 116 nM | 59.4 nM | – | –
11 | CC1CCN([C@@H](C)COc2ccc(Cl)cc2)CC1 | 186 nM | 0.34 nM | – | –

The next lines start with results.

Row | Ki [5] | Ki [6] | SMILES | EC50 (C6) | other results
12 | 723 nM | 1.49 nM | COc1ccc(OC[C@H](C)N2CCC(C)CC2)cc1 | – | –
13 | 187 nM | 1.16 nM | COc1ccc(OC[C@@H](C)N2CCC(C)CC2)cc1 | > 100000 nM | –
14 | 69.8 nM | 16.6 nM | C[C@H]1CCCCN1CCOc1ccc(Cl)cc1 | – | –
15 | 170 nM | 0.89 nM | COc1ccc(OCCN2CCC(C)CC2)cc1 | > 100000 nM | Activity (Mus musculus [7]): inactive; Activity (Mus musculus [8]): Active; Activity (Mus musculus [9]): inactive; EC50 (MCF7): > 100000 nM; EC50 (HepG2): > 100000 nM; EC50 (SH-SY5Y): > 100000 nM; Activity (Mus musculus [10]): Active
16 | 809 nM | > 5000 nM | COc1ccc(OCCN2C(C)(C)CCCC2(C)C)cc1 | > 100000 nM | –
